Measurements taken from ChEMBL document CHEMBL1134268, “Synthesis and biological evaluation of tropane-like 1-[2-[bis(4-fluorophenyl)methoxy]ethyl]-4-(3-phenylpropyl)piperazine (GBR 12909) analogues” (J Med Chem, 2001).

How the values were obtained:
[1] = biological target: Sodium-dependent dopamine transporter (Rattus norvegicus, UniProt P23977); test: Binding affinity against Dopamine transporter using [125]RTI-55
[2] = biological target: T1, Muscarinic acetylcholine receptor M1 (Rattus norvegicus, UniProt P08482); test: Binding affinity against Muscarinic receptor from rat brain membranes using [3H]pirenzepine
T1 sequence (P08482 whole entry): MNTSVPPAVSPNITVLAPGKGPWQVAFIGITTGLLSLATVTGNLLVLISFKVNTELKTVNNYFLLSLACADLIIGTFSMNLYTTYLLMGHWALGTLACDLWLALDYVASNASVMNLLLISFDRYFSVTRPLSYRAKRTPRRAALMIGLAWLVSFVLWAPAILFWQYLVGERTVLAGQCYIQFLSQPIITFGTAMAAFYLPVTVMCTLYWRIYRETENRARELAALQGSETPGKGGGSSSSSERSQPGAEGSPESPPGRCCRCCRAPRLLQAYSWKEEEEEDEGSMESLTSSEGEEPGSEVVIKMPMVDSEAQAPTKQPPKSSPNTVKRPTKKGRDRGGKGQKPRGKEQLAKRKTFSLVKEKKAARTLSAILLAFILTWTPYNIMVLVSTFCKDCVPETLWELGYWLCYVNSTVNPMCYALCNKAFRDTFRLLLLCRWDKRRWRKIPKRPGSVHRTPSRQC
How it was run: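 Male Sprague-Dawley rat brain P2 membranes (without cerebellum and brainstem), 300 μg protein, with 5 nM [3H]pirenzepine and 5 mM MgCl2 in 50 mM Tris-HCl pH 7.4, for 60 min at 37 °C. Nonspecific binding was defined with 10 μM QNB. Nine ligand concentrations (1 nM-10 μM or 10 nM-100 μM) were tested.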

Rattus norvegicus [3] = species on record: Rattus norvegicus; test: Inhibition of Dopamine reuptake from rat caudate using [3H]DA; format: functional
How it was run: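 Rat caudate synaptosomes were prepared by homogenization in ice-cold 10% sucrose, and the 1000g supernatant was used. Incubation was with 2 nM [3H]DA (final) in Krebs-phosphate buffer pH 7.4 containing ascorbic acid (1 mg/mL) and pargyline (50 μM), for 20 min at 25 °C. Nonspecific uptake was defined with 1 μM of a DAT inhibitor. Filtration was followed by counting of retained tritium.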

[4] = biological target: Sodium-dependent serotonin transporter (Rattus norvegicus, UniProt P31652); test: Binding affinity against serotonin transporter using [125]RTI-55
[5] = biological target: Monoamine transporters; serotonin & dopamine (Rattus norvegicus) (UniProt P31652+P23977); test: Ratio of binding affinity against Dopamine to that of serotonin transporter; format: protein assay
Rattus norvegicus [6] = species on record: Rattus norvegicus; test: Inhibition of 5-HT reuptake from whole rat brain minus cerebellum using [3H]5-HT

Chain of Sodium-dependent serotonin transporter (P31652 whole entry): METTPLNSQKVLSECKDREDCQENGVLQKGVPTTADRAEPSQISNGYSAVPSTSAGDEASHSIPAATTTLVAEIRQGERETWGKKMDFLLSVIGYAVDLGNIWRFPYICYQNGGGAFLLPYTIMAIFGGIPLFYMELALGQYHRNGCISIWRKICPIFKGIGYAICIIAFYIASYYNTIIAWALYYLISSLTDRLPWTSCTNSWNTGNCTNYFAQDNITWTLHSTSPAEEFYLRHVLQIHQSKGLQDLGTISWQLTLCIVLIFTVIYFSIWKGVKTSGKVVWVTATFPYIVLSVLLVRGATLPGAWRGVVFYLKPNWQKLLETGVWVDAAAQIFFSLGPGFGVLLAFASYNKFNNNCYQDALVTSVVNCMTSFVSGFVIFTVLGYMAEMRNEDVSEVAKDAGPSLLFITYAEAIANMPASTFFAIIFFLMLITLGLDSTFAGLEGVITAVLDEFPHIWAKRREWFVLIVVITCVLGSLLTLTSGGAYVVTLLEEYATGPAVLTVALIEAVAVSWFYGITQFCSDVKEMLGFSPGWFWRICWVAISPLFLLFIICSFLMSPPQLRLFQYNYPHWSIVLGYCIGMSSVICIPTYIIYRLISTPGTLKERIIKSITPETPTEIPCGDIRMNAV
Chain of Sodium-dependent dopamine transporter (P23977 whole entry): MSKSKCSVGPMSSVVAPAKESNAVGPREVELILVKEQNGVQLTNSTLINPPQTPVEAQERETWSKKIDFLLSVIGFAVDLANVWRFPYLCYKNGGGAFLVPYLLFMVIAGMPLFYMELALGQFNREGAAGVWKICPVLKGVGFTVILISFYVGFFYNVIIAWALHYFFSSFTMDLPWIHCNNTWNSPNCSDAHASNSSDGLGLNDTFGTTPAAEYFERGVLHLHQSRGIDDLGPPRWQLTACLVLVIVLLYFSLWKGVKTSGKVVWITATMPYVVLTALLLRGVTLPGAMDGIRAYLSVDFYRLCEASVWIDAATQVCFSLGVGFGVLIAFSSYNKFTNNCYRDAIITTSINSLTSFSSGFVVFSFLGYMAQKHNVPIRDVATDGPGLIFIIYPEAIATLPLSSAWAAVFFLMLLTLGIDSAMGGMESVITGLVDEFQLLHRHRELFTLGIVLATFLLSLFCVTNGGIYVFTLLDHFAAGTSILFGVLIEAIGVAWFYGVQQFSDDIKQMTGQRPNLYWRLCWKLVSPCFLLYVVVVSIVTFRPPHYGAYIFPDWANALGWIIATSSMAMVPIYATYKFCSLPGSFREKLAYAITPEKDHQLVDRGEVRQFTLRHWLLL
Chain of Monoamine transporters; serotonin & dopamine (Rattus norvegicus) (P23977 whole entry, looked up): as the sequence (P23977 whole entry) above
Chain of Monoamine transporters; serotonin & dopamine (Rattus norvegicus) (P31652 whole entry, looked up): as the sequence (P31652 whole entry) above

| SMILES | Ki [1] | Ki [2] | Ki (Rattus norvegicus [3]) | Ki [4] | Ratio [5] | Ki (Rattus norvegicus [6]) |
| --- | --- | --- | --- | --- | --- | --- |
| CN1C2CCC1CC(CCOC(c1ccc(F)cc1)c1ccc(F)cc1)C2 (stereo not drawn) | 52 µM | 0.13 µM | 0.08 µM | 4.1 µM | 79 |  |
| c1ccc(CCCN2CCN(CCOC(c3ccccc3)c3ccccc3)CC2)cc1 |  |  | 0.0037 µM |  |  | 0.29 µM |
| CN1[C@@H]2CC[C@H]1C[C@@H](CCOC(c1ccccc1)c1ccccc1)C2 |  | 0.056 µM | 0.26 µM | 15 µM | 54 | 12 µM |
| CN1C2CCC1CC(=CCOC(c1ccccc1)c1ccccc1)C2 |  | 0.094 µM | 0.19 µM | 8.3 µM | 64 | 8.1 µM |
| CN1C2CCC1CC(=CCOC(c1ccc(F)cc1)c1ccc(F)cc1)C2 | 19 µM | 0.2 µM | 0.035 µM | 3.6 µM | 189 | 5 µM |
| CN1[C@@H]2CC[C@H]1C[C@@H](CCNC(c1ccc(F)cc1)c1ccc(F)cc1)C2 |  | 0.63 µM | 0.16 µM | 30 µM | 111 | 7.1 µM |
| CN1[C@@H]2CC[C@H]1C[C@@H](OC(c1ccccc1)c1ccccc1)C2 [BENZTROPINE] |  |  | 0.13 µM |  |  | 18.5 µM |
| CN1C2CCC1CC(=CC(=O)NC(c1ccc(F)cc1)c1ccc(F)cc1)C2 |  | 2.5 µM | 0.24 µM | 19 µM | 38 | 17 µM |
| c1ccc(CCCN2[C@@H]3CC[C@H]2C[C@@H](CCOC(c2ccccc2)c2ccccc2)C3)cc1 | 28 µM | 0.078 µM | 0.12 µM | 0.17 µM | 6 | 0.57 µM |
| Fc1ccc(C(OCC[C@H]2C[C@H]3CC[C@@H](C2)N3CCCc2ccccc2)c2ccc(F)cc2)cc1 | 19 µM | 0.17 µM | 0.078 µM | 0.079 µM | 4 | 0.43 µM |
| CN1C2CCC1CC(CCNC(c1ccccc1)c1ccccc1)C2 (stereo not drawn) | 3.8 µM | 0.34 µM | 1.1 µM | 43 µM | 11 | 14 µM |
| CN1C2CCC1CC(CC(=O)NC(c1ccc(F)cc1)c1ccc(F)cc1)C2 (stereo not drawn) | 3.4 µM | 1.2 µM | 1.8 µM | 69 µM | 20 | 60 µM |
| CN1C2CCC1CC(=CC(=O)NC(c1ccccc1)c1ccccc1)C2 | 2.3 µM | 1.7 µM | 0.88 µM | 78 µM | 34 | 60 µM |
| Fc1ccc(C(OCCN2CCN(CCCc3ccccc3)CC2)c2ccc(F)cc2)cc1 [VANOXERINE] |  |  | 0.0043 µM |  |  | 0.073 µM |
| CN1[C@@H]2CC[C@H]1C[C@@H](CC(=O)NC(c1ccccc1)c1ccccc1)C2 | 30 µM | 1.2 µM | 7.9 µM | 120 µM | 4 | 100 µM |
